Data: ChEMBL document CHEMBL5303300, “EUbOPEN Chemogenomics Library - Multiplex” (2023)
“And” between values parts separate entries of the source, which are not always exact repeats. Identical values can stand only once.

Test system: Fibroblast
Test: Multiplex assay against human fibroblast
Format: toxicity, cell-based
Conditions: number of replicates 2
Procedure, shortened: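 Four dyes were applied at seeding to live cells: Hoechst33342, BioTracker Green Microtubule Cytoskeleton Dye, MitoTracker Red and Annexin V Alexa Fluor 680. Imaging after compound addition used a CQ1 microscope at 37°C and 5% CO2. CellPathfinder machine-learning gating then sorted cells into Hoechst high-intensity objects or normal cells, normal cells into healthy, pyknosed or fragmented nuclei, and pyknosed cells into mitotic or apoptotic, with tubulin, mitochondrial-mass and membrane-permeability phenotypes given as per cents of healthy-nucleus cells.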

[1] = 12 h, 1 µM, compound concentration 1 uM
[2] = 12 h, 10 µM, compound concentration 10 uM
[3] = 24 h, 1 µM, compound concentration 1 uM
[4] = 24 h, 10 µM, compound concentration 10 uM
[5] = 48 h, 1 µM, compound concentration 1 uM
[6] = 48 h, 10 µM, compound concentration 10 uM

Cc1c(C(=O)Nc2ccc(N3C[C@@H](C)O[C@@H](C)C3)nc2)cccc1-c1ccc(OC(F)(F)F)cc1 [SONIDEGIB]
Population Apoptotic (%) [1]: 46% and 32%
Population Fragmented Nuclei (%) [1]: 13% and 9%
Population Healthy Nuclei (%) [1]: 64% and 70%
Population Hoechst High Intensity Objects (%) [1]: 0%
Population Membrane Permeable-Phenotype (%) [1]: 5%
Population Mitochondria Different-Phenotype (%) [1]: 0% and 1%
Population Mitotic Cells (%) [1]: 53% and 67%
Population Normal (%) [1]: 100%
Population Pyknosed Nuclei (%) [1]: 22% and 20%
Population Tubulin-Different-Phenotype (%) [1]: 16% and 10%
Total Cell Count [1]: 193 and 230
Population Apoptotic (%) [2]: 55% and 38%
Population Fragmented Nuclei (%) [2]: 8% and 9%
Population Healthy Nuclei (%) [2]: 83% and 80%
Population Hoechst High Intensity Objects (%) [2]: 0%
Population Membrane Permeable-Phenotype (%) [2]: 1% and 0%
Population Mitochondria Different-Phenotype (%) [2]: 1% and 0%
Population Mitotic Cells (%) [2]: 44% and 61%
Population Normal (%) [2]: 100%
Population Pyknosed Nuclei (%) [2]: 7% and 10%
Population Tubulin-Different-Phenotype (%) [2]: 1% and 7%
Total Cell Count [2]: 117 and 128
Population Apoptotic (%) [3]: 53% and 52%
Population Fragmented Nuclei (%) [3]: 15% and 12%
Population Healthy Nuclei (%) [3]: 60% and 69%
Population Hoechst High Intensity Objects (%) [3]: 0%
Population Membrane Permeable-Phenotype (%) [3]: 3%
Population Mitochondria Different-Phenotype (%) [3]: 1% and 0%
Population Mitotic Cells (%) [3]: 46% and 47%
Population Normal (%) [3]: 100%
Population Pyknosed Nuclei (%) [3]: 24% and 17%
Population Tubulin-Different-Phenotype (%) [3]: 10% and 7%
Total Cell Count [3]: 179 and 224
Population Apoptotic (%) [4]: 53% and 57%
Population Fragmented Nuclei (%) [4]: 15% and 16%
Population Healthy Nuclei (%) [4]: 73% and 70%
Population Hoechst High Intensity Objects (%) [4]: 0%
Population Membrane Permeable-Phenotype (%) [4]: 4% and 5%
Population Mitochondria Different-Phenotype (%) [4]: 0% and 2%
Population Mitotic Cells (%) [4]: 46% and 42%
Population Normal (%) [4]: 100%
Population Pyknosed Nuclei (%) [4]: 10% and 13%
Population Tubulin-Different-Phenotype (%) [4]: 4% and 8%
Total Cell Count [4]: 123 and 141
Population Apoptotic (%) [5]: 63% and 45%
Population Fragmented Nuclei (%) [5]: 16% and 12%
Population Healthy Nuclei (%) [5]: 65% and 72%
Population Hoechst High Intensity Objects (%) [5]: 0%
Population Membrane Permeable-Phenotype (%) [5]: 1% and 5%
Population Mitochondria Different-Phenotype (%) [5]: 0%
Population Mitotic Cells (%) [5]: 36% and 54%
Population Normal (%) [5]: 100%
Population Pyknosed Nuclei (%) [5]: 18% and 15%
Population Tubulin-Different-Phenotype (%) [5]: 9% and 3%
Total Cell Count [5]: 162 and 218
Population Apoptotic (%) [6]: 57% and 66%
Population Fragmented Nuclei (%) [6]: 13% and 18%
Population Healthy Nuclei (%) [6]: 75% and 59%
Population Hoechst High Intensity Objects (%) [6]: 0%
Population Membrane Permeable-Phenotype (%) [6]: 4% and 6%
Population Mitochondria Different-Phenotype (%) [6]: 0% and 1%
Population Mitotic Cells (%) [6]: 42% and 33%
Population Normal (%) [6]: 100%
Population Pyknosed Nuclei (%) [6]: 10% and 21%
Population Tubulin-Different-Phenotype (%) [6]: 3% and 6%
Total Cell Count [6]: 128 and 138

CN[C@@H]1C[C@H]2O[C@@](C)([C@@H]1OC)n1c3ccccc3c3c4c(c5c6ccccc6n2c5c31)C(=O)NC4 [STAUROSPORINE]
Population Apoptotic (%) [2]: 76% and 73% and 72% and 71%
Population Fragmented Nuclei (%) [2]: 16% and 10% and 13%
Population Healthy Nuclei (%) [2]: 10% and 6% and 14% and 9%
Population Hoechst High Intensity Objects (%) [2]: 0% and 1%
Population Membrane Permeable-Phenotype (%) [2]: 20% and 15% and 7%
Population Mitochondria Different-Phenotype (%) [2]: 0% and 2%
Population Mitotic Cells (%) [2]: 23% and 26% and 27% and 28%
Population Normal (%) [2]: 99% and 100% and 98%
Population Pyknosed Nuclei (%) [2]: 72% and 82% and 74%
Population Tubulin-Different-Phenotype (%) [2]: 14% and 10% and 4%
Population Apoptotic (%) [4]: 95% and 88% and 87%
Population Fragmented Nuclei (%) [4]: 15% and 21% and 13%
Population Healthy Nuclei (%) [4]: 5% and 3% and 4% and 2%
Population Hoechst High Intensity Objects (%) [4]: 0% and 1%
Population Membrane Permeable-Phenotype (%) [4]: 50% [middle of 4 runs]
Population Mitochondria Different-Phenotype (%) [4]: 0%
Population Mitotic Cells (%) [4]: 4% and 11% and 12%
Population Normal (%) [4]: 100% and 99% and 98%
Population Pyknosed Nuclei (%) [4]: 78% and 74% and 82% and 84%
Population Tubulin-Different-Phenotype (%) [4]: 50% [middle of 4 runs]
Population Apoptotic (%) [6]: 99% and 93% and 92% and 91%
Population Fragmented Nuclei (%) [6]: 27% and 28% and 20% and 22%
Population Healthy Nuclei (%) [6]: 3% and 4% and 7% and 6%
Population Hoechst High Intensity Objects (%) [6]: 0%
Population Membrane Permeable-Phenotype (%) [6]: 66% [middle of 4 runs]
Population Mitochondria Different-Phenotype (%) [6]: 0% and 20%
Population Mitotic Cells (%) [6]: 0% and 6% and 7% and 8%
Population Normal (%) [6]: 100% and 99%
Population Pyknosed Nuclei (%) [6]: 69% and 66% and 72% and 71%
Population Tubulin-Different-Phenotype (%) [6]: 50% and 55% and 45% and 60%

Cc1ccc2c(c1CCC(=O)O)CC[C@@H](NS(=O)(=O)c1ccc(Cl)cc1)C2 [TERUTROBAN]
Population Apoptotic (%) [1]: 25% and 43%
Population Fragmented Nuclei (%) [1]: 8%
Population Healthy Nuclei (%) [1]: 71% and 75%
Population Hoechst High Intensity Objects (%) [1]: 0%
Population Membrane Permeable-Phenotype (%) [1]: 5% and 3%
Population Mitochondria Different-Phenotype (%) [1]: 1%
Population Mitotic Cells (%) [1]: 74% and 56%
Population Normal (%) [1]: 100%
Population Pyknosed Nuclei (%) [1]: 19% and 15%
Population Tubulin-Different-Phenotype (%) [1]: 10% and 7%
Total Cell Count [1]: 221 and 236
Population Apoptotic (%) [2]: 40% and 55%
Population Fragmented Nuclei (%) [2]: 8% and 15%
Population Healthy Nuclei (%) [2]: 69% and 67%
Population Hoechst High Intensity Objects (%) [2]: 0%
Population Membrane Permeable-Phenotype (%) [2]: 11% and 7%
Population Mitochondria Different-Phenotype (%) [2]: 1% and 0%
Population Mitotic Cells (%) [2]: 59% and 44%
Population Normal (%) [2]: 100%
Population Pyknosed Nuclei (%) [2]: 21% and 16%
Population Tubulin-Different-Phenotype (%) [2]: 26% and 19%
Total Cell Count [2]: 203 and 208
Population Apoptotic (%) [3]: 50% and 40%
Population Fragmented Nuclei (%) [3]: 10% and 14%
Population Healthy Nuclei (%) [3]: 74% and 75%
Population Hoechst High Intensity Objects (%) [3]: 0%
Population Membrane Permeable-Phenotype (%) [3]: 1%
Population Mitochondria Different-Phenotype (%) [3]: 1% and 0%
Population Mitotic Cells (%) [3]: 50% and 59%
Population Normal (%) [3]: 100%
Population Pyknosed Nuclei (%) [3]: 14% and 10%
Population Tubulin-Different-Phenotype (%) [3]: 9% and 3%
Total Cell Count [3]: 219 and 249
Population Apoptotic (%) [4]: 52% and 51%
Population Fragmented Nuclei (%) [4]: 10% and 14%
Population Healthy Nuclei (%) [4]: 73% and 72%
Population Hoechst High Intensity Objects (%) [4]: 0%
Population Membrane Permeable-Phenotype (%) [4]: 5% and 8%
Population Mitochondria Different-Phenotype (%) [4]: 2% and 0%
Population Mitotic Cells (%) [4]: 47% and 48%
Population Normal (%) [4]: 100%
Population Pyknosed Nuclei (%) [4]: 16% and 13%
Population Tubulin-Different-Phenotype (%) [4]: 20% and 11%
Total Cell Count [4]: 218 and 222
Population Apoptotic (%) [5]: 70% and 77%
Population Fragmented Nuclei (%) [5]: 13% and 14%
Population Healthy Nuclei (%) [5]: 77% and 76%
Population Hoechst High Intensity Objects (%) [5]: 0%
Population Membrane Permeable-Phenotype (%) [5]: 5% and 2%
Population Mitochondria Different-Phenotype (%) [5]: 0%
Population Mitotic Cells (%) [5]: 30% and 22%
Population Normal (%) [5]: 100%
Population Pyknosed Nuclei (%) [5]: 8%
Population Tubulin-Different-Phenotype (%) [5]: 7% and 1%
Total Cell Count [5]: 225 and 259
Population Apoptotic (%) [6]: 62% and 38%
Population Fragmented Nuclei (%) [6]: 8% and 16%
Population Healthy Nuclei (%) [6]: 79% and 77%
Population Hoechst High Intensity Objects (%) [6]: 0%
Population Membrane Permeable-Phenotype (%) [6]: 6% and 3%
Population Mitochondria Different-Phenotype (%) [6]: 1% and 0%
Population Mitotic Cells (%) [6]: 37% and 61%
Population Normal (%) [6]: 100%
Population Pyknosed Nuclei (%) [6]: 12% and 5%
Population Tubulin-Different-Phenotype (%) [6]: 12%
Total Cell Count [6]: 230 and 225
